A short description of experiment [1]: Inhibition of prostaglandin synthetase. The method in brief:
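Isolated soya bean lipoxygenase was the enzyme source. Arachidonic acid metabolites (prostaglandin E, leukotrienes) were analysed by reverse-phase ODS-18 HPLC with acetonitrile:water 70:30 mobile phase, detection at 280 nm. IC50 is the substrate concentration giving 50% inhibition. Values are the average of three independent experiments (n = 3).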

The target in experiment [2] is Glutathione hydrolase 1 proenzyme (Homo sapiens, UniProt P19440). As to the kind of experiment: Inhibition of gamma-glutamyltranspeptidase by colorimetric assay. The method in brief: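 Colorimetric read-out at 405 nm by a standard procedure. IC50 is the substrate concentration giving 50% inhibition of enzyme activity. Values are the average of three independent experiments (n = 3).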
Chain of Glutathione hydrolase 1 proenzyme (P19440 1-380 limits assumed): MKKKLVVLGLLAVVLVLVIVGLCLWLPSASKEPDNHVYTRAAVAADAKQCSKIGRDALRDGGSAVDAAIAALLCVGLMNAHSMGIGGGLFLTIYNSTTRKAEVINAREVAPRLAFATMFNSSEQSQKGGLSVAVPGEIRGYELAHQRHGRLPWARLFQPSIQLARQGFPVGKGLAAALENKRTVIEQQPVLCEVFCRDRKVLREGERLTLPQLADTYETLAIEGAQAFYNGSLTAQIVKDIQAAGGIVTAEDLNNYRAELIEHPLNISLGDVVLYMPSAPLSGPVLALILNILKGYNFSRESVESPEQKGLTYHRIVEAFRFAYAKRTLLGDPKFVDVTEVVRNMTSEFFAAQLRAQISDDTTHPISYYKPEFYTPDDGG
Chain of Glutathione hydrolase 1 proenzyme (P19440 381-569 limits assumed): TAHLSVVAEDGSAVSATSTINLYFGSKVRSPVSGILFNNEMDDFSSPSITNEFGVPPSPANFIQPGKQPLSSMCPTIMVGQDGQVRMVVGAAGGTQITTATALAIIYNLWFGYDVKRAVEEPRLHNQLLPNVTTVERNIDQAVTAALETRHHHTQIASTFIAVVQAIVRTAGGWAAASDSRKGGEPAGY

Experiment [3] is described as follows: Inhibition of phosphodiesterase assessed as production of inorganic phosphate. The method, boiled down:
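Activity measured as inorganic phosphate released with 5'-nucleotidase present in excess. IC50 is the substrate concentration giving 50% inhibition of enzyme activity. Values are the average of three independent experiments (n = 3).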

Experiment [4] is described as follows: Inhibition of superoxide dismutase assessed as inhibition of superoxide generation by spectrophotometry. The method, boiled down: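 Superoxide generation measured in a cell-membrane-free system by spectrophotometry at 340 nm. IC50 is the substrate concentration giving 50% inhibition of enzyme activity. Values are the average of three independent experiments (n = 3).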

A word on the IC50: it is the point on the concentration scale where inhibition reaches its midpoint.

Turning to `CNC(=O)C1=C(C)C2=C(Nc3ccccc3S2)C(C(=O)NC)C1c1ccc2c(c1)OCO2` (stereo not drawn), the IC50 in experiment [1] was 28 µM; in experiment [2], greater than 30 µM; in experiment [3] it was greater than 30 µM; in experiment [4] it was greater than 30 µM.
On to `CNC(=O)C1=C(C)C2=C(Nc3ccccc3S2)C(C(=O)NC)C1c1ccc(OC)cc1` (stereo not drawn), for which the IC50 in experiment [1] worked out at 20 µM; in experiment [2], 25 µM; in experiment [3], 21 µM; in experiment [4] it was 18 µM.
`CNC(=O)c1c(C)c2c(c(C(=O)NC)c1-c1ccccc1OC)Nc1ccccc1S2`: the IC50 is 22 µM in experiment [1], 28 µM in experiment [2], 25 µM in experiment [3] and greater than 30 µM in experiment [4].
Taken in the same sequence, the figures for `CNC(=O)C1=C(C)C2=C(Nc3ccccc3S2)C(C(=O)NC)C1c1ccccc1C` (stereo not drawn) were 21 µM, 22 µM, 18 µM and 17 µM.
For `CNC(=O)C1=C(C)C2=C(Nc3ccccc3S2)C(C(=O)NC)C1c1ccc(Cl)cc1` (stereo not drawn), in that order: 28 µM, greater than 35 µM, 26 µM and 31 µM.
Taken in the same sequence, the figures for `CNC(=O)c1c(C)c2c(c(C(=O)NC)c1-c1ccccc1Cl)Nc1ccccc1S2` were 15 µM, 18 µM, 15 µM and 20 µM.
For the compound `CNC(=O)c1c(C)c2c(c(C(=O)NC)c1-c1ccccc1C)Nc1ccccc1S2`, the IC50 came out at 21 µM in experiment [1], 25 µM in experiment [2], 18 µM in experiment [3] and 18 µM in experiment [4].
Regarding `CNC(=O)C1=C(C)C2=C(Nc3ccccc3S2)C(C(=O)NC)C1c1ccccc1` (stereo not drawn), the half-maximal inhibitory concentration (IC50) amounted to 18 µM in experiment [1], 20 µM in experiment [2], 16 µM in experiment [3] and 15 µM in experiment [4].
With `CNC(=O)c1c(C)c2c(c(C(=O)NC)c1-c1ccc(Cl)cc1)Nc1ccccc1S2`, the IC50 in experiment [1] came out at 23 µM; in experiment [2], 20 µM; in experiment [3], 18 µM; in experiment [4], 18 µM.
Regarding `CC(=O)Oc1ccccc1C(=O)O` [ASPIRIN], the IC50 in experiment [1] was 24 µM; in experiment [2], 36 µM; in experiment [3], 22 µM; in experiment [4], 28 µM.
For `CNC(=O)C1=C(C)C2=C(Nc3ccccc3S2)C(C(=O)NC)C1c1ccc([N+](=O)[O-])cc1` (stereo not drawn), the IC50 in experiment [1] is 28 µM; in experiment [2], 36 µM; in experiment [3] it was greater than 30 µM; in experiment [4], 32 µM.
For `CNC(=O)C1=C(C)C2=C(Nc3ccccc3S2)C(C(=O)NC)C1c1ccccc1Cl` (stereo not drawn), in that order: 16 µM, 19 µM, 13 µM and 18 µM.
Taken in the same sequence, the figures for `CNC(=O)C1=C(C)C2=C(Nc3ccccc3S2)C(C(=O)NC)C1c1ccccc1OC` (stereo not drawn) were 20 µM, greater than 30 µM, greater than 30 µM and greater than 30 µM.
As to `CNC(=O)c1c(C)c2c(c(C(=O)NC)c1-c1ccc3c(c1)OCO3)Nc1ccccc1S2`, the IC50 in experiment [1] was determined as 24 µM; in experiment [2] it was 18 µM; in experiment [3] it was 20 µM; in experiment [4], 20 µM.
For `CNC(=O)c1c(C)c2c(c(C(=O)NC)c1-c1ccccc1)Nc1ccccc1S2`, the IC50 amounted to 18 µM in experiment [1], 20 µM in experiment [2] and 14 µM in experiment [4].
For `CNC(=O)c1c(C)c2c(c(C(=O)NC)c1-c1ccc(OC)cc1)Nc1ccccc1S2`, the IC50 in experiment [1] turned out to be 18 µM; in experiment [2], 21 µM; in experiment [3], 22 µM; in experiment [4], 19 µM.
